From the RNAGym collection of RNA variant scans (doi:10.1002/anie.201605470)

B1: Osa-1-4 twister ribozyme (parent)
chain: CCGCCUAACACUGCCAAUGCCGGUCCCAAGCCCGGAUAAAAGUGGAGGGGGCGG

Variants of: B1
Test: self-cleavage, relative activity (ratio to wild type); higher = more cleavage; co-transcriptional
Outline: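 Values are relative activity: the fraction cleaved, normalised to wild type. A doped DNA template for a 54-nucleotide twister ribozyme from Oryza sativa had 97 % wild-type base and 1 % of each other base at the 48 positions downstream of the cleavage site. The RNA was transcribed in vitro for 2 h at 37 °C so that it could cleave itself co-transcriptionally, then sequenced deeply, with cleavage status scored from the presence or absence of upstream sequence in reads.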

Going from A39G C9A to A39G C9G, the self-cleavage rises from 0.39 to 0.66.

Compared with A39G C9U, A39C G23A is lower in self-cleavage: 0.73 for the first, 0.12 for the second.

Compared with A39C G23U, A39C G23C is lower in self-cleavage: 0.05 for the first, 0.04 for the second.

Compared with A39G A46U, A39G A46C is lower in self-cleavage: 0.09 for the first, 0.05 for the second.

First: A39G A46G
Second: A39C C32A
The self-cleavage of the first is lower: 0.06 for the first, 0.08 for the second.

Compared with A39C C32G, A39C C32U is lower in self-cleavage: 0.1 for the first, 0.08 for the second.

First: A38U U18A
Second: A38U U18C
The self-cleavage of the first is lower: 0.92 for the first, 0.93 for the second.

First: A38U U18G
Second: A39C G45A
The self-cleavage of the first is higher: 0.85 for the first, 0.08 for the second.

Compared with A39C G45C, A39C G45U is higher in self-cleavage: 0.05 for the first, 0.06 for the second.

A39C G49U and A39C G49C are the same in self-cleavage: 0.06 for the first, 0.06 for the second.

Going from A39C G49A to A38U U37C, the self-cleavage rises from 0.07 to 1.04.

A38U U37A and A38U U37G are the same in self-cleavage: 1.03 for the first, 1.03 for the second.

A39C A7U and A39C A7C are the same in self-cleavage: 0.06 for the first, 0.06 for the second.

First: A39C A7G
Second: A39C G48A
The self-cleavage of the first is higher: 0.12 for the first, 0.06 for the second.

A39C G48U and A39C G48C are the same in self-cleavage: 0.05 for the first, 0.05 for the second.

Compared with A39C A46U, A39C A46G is lower in self-cleavage: 0.07 for the first, 0.05 for the second.

Going from A39C A46C to A39C C26U, the self-cleavage rises from 0.04 to 0.35.

Going from A39C C26G to A39C C26A, the self-cleavage falls from 0.07 to 0.04.

Compared with A39C G51A, A39C G51U is lower in self-cleavage: 0.53 for the first, 0.21 for the second.

Compared with A39C G51C, A39C C25G is higher in self-cleavage: 0.05 for the first, 0.06 for the second.

First: A39C C25U
Second: A39C C25A
The self-cleavage of the first is higher: 0.33 for the first, 0.06 for the second.

A39C U43G and A39C U43C are the same in self-cleavage: 0.16 for the first, 0.16 for the second.

Compared with A39C U43A, A39C C14U is lower in self-cleavage: 0.33 for the first, 0.11 for the second.

First: A39C C14G
Second: A39C C14A
The self-cleavage of the first is lower: 0.05 for the first, 0.08 for the second.

Going from A39C U18A to A39C U18C, the self-cleavage rises from 0.93 to 0.96.

First: A39C U18G
Second: A38U U43G
The self-cleavage of the first is higher: 0.83 for the first, 0.47 for the second.

Compared with A38U U43C, A38U U43A is higher in self-cleavage: 0.39 for the first, 0.95 for the second.

Going from A38U G54U to A38U G54A, the self-cleavage falls from 0.95 to 0.93.

Going from A38U G54C to A39C G50C, the self-cleavage falls from 0.89 to 0.67.

Going from A39C G50A to A39C G50U, the self-cleavage rises from 0.64 to 1.

First: A39C U24G
Second: A39C U24A
The self-cleavage of the first is lower: 0.03 for the first, 0.05 for the second.

Going from A39C U24C to A39C C20A, the self-cleavage rises from 0.06 to 0.87.

First: A39C C20G
Second: A39C C20U
The self-cleavage of the first is lower: 0.1 for the first, 0.94 for the second.

Compared with A39C C21U, A39C C21A is lower in self-cleavage: 0.97 for the first, 0.22 for the second.

Compared with A39C C21G, A39C C31A is lower in self-cleavage: 0.08 for the first, 0.04 for the second.

Compared with A39C C31G, A39C C31U is higher in self-cleavage: 0.08 for the first, 0.53 for the second.

Compared with A39C G44A, A39C G44C is higher in self-cleavage: 0.71 for the first, 0.93 for the second.

Compared with A39C G44U, A39G A40G is lower in self-cleavage: 0.88 for the first, 0.36 for the second.

First: A39G A40U
Second: A39G A40C
The self-cleavage of the first is higher: 0.16 for the first, 0.05 for the second.

First: A39C
Second: A39G
The self-cleavage of the first is lower: 0.99 for the first, 1 for the second.

First: A39G A41U
Second: A39G A41G
The self-cleavage of the first is higher: 0.95 for the first, 0.46 for the second.

Compared with A39G A41C, A39C U12G is lower in self-cleavage: 0.6 for the first, 0.11 for the second.

Compared with A39C U12C, A39C U12A is higher in self-cleavage: 0.11 for the first, 0.44 for the second.

First: A39C G54U
Second: A39C G54C
The self-cleavage of the first is higher: 0.65 for the first, 0.6 for the second.

Going from A39C G54A to A39C G30A, the self-cleavage falls from 0.62 to 0.04.

Going from A39C G30C to A39C G30U, the self-cleavage falls from 0.04 to 0.03.

Compared with A39C G53U, A39C G53A is higher in self-cleavage: 0.12 for the first, 0.37 for the second.

Compared with A39C G53C, A39C G19A is higher in self-cleavage: 0.06 for the first, 0.28 for the second.

Compared with A39C G19C, A39C G19U is higher in self-cleavage: 0.06 for the first, 0.11 for the second.

Going from A39C C27G to A39C C27U, the self-cleavage rises from 0.06 to 0.09.

First: A39C C27A
Second: A39C G13C
The self-cleavage of the first is higher: 0.11 for the first, 0.02 for the second.

Going from A39C G13A to A39C G13U, the self-cleavage falls from 0.06 to 0.03.

Compared with A39C G47A, A39C G47C is lower in self-cleavage: 0.08 for the first, 0.06 for the second.

Compared with A39C G47U, A39G A7U is lower in self-cleavage: 0.1 for the first, 0.08 for the second.

Going from A39G A7C to A39G A7G, the self-cleavage rises from 0.04 to 0.31.

Compared with A39G A8G, A39G A8C is lower in self-cleavage: 0.35 for the first, 0.08 for the second.

Going from A39G A8U to A39C A8U, the self-cleavage falls from 0.17 to 0.1.

Going from A39C A8G to A39C A8C, the self-cleavage falls from 0.23 to 0.09.

Going from A38U U12C to A38U U12A, the self-cleavage rises from 0.4 to 0.86.

Compared with A38U U12G, A39C C11A is lower in self-cleavage: 0.31 for the first, 0.26 for the second.

First: A39C C11G
Second: A39C C11U
The self-cleavage of the first is lower: 0.21 for the first, 0.74 for the second.

Going from A39C U37C to A39C U37A, the self-cleavage falls from 1.02 to 0.92.

Compared with A39C U37G, A38U G51U is lower in self-cleavage: 0.98 for the first, 0.32 for the second.

Compared with A38U G51A, A38U G51C is lower in self-cleavage: 0.63 for the first, 0.09 for the second.

Compared with A38U G53C, A38U G53A is higher in self-cleavage: 0.09 for the first, 0.81 for the second.

Compared with A38U G53U, A38U U24G is lower in self-cleavage: 0.27 for the first, 0.03 for the second.

First: A38U U24A
Second: A38U U24C
The self-cleavage of the first is lower: 0.14 for the first, 0.25 for the second.

Compared with A39C G22C, A39C G22A is higher in self-cleavage: 0.05 for the first, 0.78 for the second.

First: A39C G22U
Second: A39C C15U
The self-cleavage of the first is lower: 0.41 for the first, 0.57 for the second.

Compared with A39C C15G, A39C C15A is higher in self-cleavage: 0.16 for the first, 0.23 for the second.

Compared with A39C G35U, A39C G35C is lower in self-cleavage: 0.84 for the first, 0.14 for the second.

Compared with A39C G35A, A39C G34C is lower in self-cleavage: 0.78 for the first, 0.2 for the second.

Going from A39C G34U to A39C G34A, the self-cleavage rises from 0.42 to 0.63.

Compared with A39C C33A, A39C C33U is higher in self-cleavage: 0.06 for the first, 0.38 for the second.

First: A39C C33G
Second: A39C A40G
The self-cleavage of the first is lower: 0.07 for the first, 0.59 for the second.

Going from A39C A40C to A39C A40U, the self-cleavage rises from 0.1 to 0.85.

Going from A39G C11A to A39G C11U, the self-cleavage rises from 0.62 to 0.93.

Compared with A39G C11G, A39C G42C is lower in self-cleavage: 0.51 for the first, 0.09 for the second.

Going from A39C G42U to A39C G42A, the self-cleavage rises from 0.05 to 0.1.

First: A39C C9U
Second: A39C C9A
The self-cleavage of the first is higher: 0.55 for the first, 0.28 for the second.

First: A39C C9G
Second: A39C C52U
The self-cleavage of the first is lower: 0.34 for the first, 1.06 for the second.

Compared with A39C C52G, A39C C52A is higher in self-cleavage: 0.96 for the first, 1 for the second.

First: A39C A41C
Second: A39C A41U
The self-cleavage of the first is lower: 0.37 for the first, 0.96 for the second.

A39C A41G showed a self-cleavage of 0.23.
